Active and inactive are the calls of the source. The calls are words filed in the database; no cut-off is given here.
How the values were obtained:
[1] = biological target: T1, ATP-dependent translocase ABCB1 (Homo sapiens, UniProt P08183); experiment: Inhibition of ABCB1 overexpressed in human KBv1 cells by flow cytometric-based calcein-AM efflux assay; format: cell-based
[2] = biological target: T2, Broad substrate specificity ATP-binding cassette transporter ABCG2 (Homo sapiens, UniProt Q9UNQ0); experiment: Inhibition of ABCG2 over-expressed in human MCF7/Topo cells at 7 to 10 uM by flow cytometric-based mitoxantrone efflux assay relative to fumitremorgin C; format: cell-based
T2 sequence (Q9UNQ0 whole entry): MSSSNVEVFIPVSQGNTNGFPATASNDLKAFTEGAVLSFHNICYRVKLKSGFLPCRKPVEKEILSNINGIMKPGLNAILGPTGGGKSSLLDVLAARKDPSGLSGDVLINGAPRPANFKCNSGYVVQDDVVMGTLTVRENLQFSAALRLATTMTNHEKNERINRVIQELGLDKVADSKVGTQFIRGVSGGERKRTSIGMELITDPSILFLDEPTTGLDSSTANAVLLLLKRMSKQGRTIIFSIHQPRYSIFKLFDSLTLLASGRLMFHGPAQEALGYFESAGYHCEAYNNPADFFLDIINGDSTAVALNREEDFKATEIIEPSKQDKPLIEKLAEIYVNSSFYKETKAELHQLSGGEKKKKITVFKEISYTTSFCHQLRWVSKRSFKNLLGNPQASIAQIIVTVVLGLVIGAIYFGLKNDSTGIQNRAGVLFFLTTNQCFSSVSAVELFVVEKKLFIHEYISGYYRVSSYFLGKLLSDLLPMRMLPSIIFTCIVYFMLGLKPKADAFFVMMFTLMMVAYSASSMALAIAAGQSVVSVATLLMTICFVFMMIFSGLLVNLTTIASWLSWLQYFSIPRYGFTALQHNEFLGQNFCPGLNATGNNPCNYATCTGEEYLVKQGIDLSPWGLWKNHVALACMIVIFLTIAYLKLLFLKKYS
Procedure, shortened: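 MCF-7/Topo cells, 1 × 10^6/mL, loaded 30 min at 37 °C with 20 µM mitoxantrone plus compound, then 1 h efflux in drug-free medium; flow cytometry. Maximal inhibition = effect at highest tested concentration (7 or 10 µM) relative to 10 µM fumitremorgin C (100%, ice-kept sample); geometric mean fluorescence.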

[3] = biological target: T3, ATP-binding cassette sub-family C member 2 (Homo sapiens, UniProt Q92887); experiment: Inhibition of ABCC2 overexpressed in MDCK cells […] up to 50 uM by flow cytometric-based chloromethylfluorescein-diacetate accumulation assay; format: cell-based; conditions: dog
T3 sequence (Q92887 whole entry): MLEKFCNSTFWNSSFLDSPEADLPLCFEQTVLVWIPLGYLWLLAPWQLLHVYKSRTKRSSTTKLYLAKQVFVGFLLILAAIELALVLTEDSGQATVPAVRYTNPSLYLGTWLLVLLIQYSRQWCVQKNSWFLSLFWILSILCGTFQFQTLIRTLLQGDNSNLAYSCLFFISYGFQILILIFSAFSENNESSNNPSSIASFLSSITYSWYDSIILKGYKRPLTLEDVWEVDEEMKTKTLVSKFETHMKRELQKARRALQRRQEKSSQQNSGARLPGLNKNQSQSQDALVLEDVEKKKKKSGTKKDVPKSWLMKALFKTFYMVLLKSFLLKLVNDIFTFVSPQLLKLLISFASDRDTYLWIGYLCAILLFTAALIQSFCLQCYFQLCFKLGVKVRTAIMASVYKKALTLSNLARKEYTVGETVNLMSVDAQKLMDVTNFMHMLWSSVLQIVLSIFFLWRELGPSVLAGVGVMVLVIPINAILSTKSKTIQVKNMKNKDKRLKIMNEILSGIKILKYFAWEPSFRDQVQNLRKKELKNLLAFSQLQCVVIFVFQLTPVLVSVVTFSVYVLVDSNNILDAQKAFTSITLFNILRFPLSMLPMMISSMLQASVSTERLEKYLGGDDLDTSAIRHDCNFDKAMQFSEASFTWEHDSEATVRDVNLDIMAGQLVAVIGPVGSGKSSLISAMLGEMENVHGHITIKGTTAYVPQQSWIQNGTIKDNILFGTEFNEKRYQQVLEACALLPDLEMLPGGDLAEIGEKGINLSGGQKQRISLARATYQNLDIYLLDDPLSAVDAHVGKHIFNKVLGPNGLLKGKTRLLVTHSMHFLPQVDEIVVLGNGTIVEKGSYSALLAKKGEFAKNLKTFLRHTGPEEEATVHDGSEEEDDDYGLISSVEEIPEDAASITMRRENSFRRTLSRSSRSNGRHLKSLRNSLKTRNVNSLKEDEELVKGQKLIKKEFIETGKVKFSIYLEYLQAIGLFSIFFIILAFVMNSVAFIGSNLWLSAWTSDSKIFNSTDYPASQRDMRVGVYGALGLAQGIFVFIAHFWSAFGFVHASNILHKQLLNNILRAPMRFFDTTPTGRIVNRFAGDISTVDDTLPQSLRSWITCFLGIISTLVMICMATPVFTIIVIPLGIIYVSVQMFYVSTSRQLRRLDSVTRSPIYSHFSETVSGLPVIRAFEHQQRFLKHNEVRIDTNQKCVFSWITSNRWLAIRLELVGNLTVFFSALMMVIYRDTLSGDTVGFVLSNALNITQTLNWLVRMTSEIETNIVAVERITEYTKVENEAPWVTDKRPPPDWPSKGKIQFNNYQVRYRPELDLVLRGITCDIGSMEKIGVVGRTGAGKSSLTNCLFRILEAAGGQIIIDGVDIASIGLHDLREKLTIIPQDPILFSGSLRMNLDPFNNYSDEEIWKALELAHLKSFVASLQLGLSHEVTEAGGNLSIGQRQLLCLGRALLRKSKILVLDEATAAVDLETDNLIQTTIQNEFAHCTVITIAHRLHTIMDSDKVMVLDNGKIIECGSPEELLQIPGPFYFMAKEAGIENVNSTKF

[4] = biological target: T2, Broad substrate specificity ATP-binding cassette transporter ABCG2; experiment: Inhibition of ABCG2 overexpressed in human MCF7/Topo cells by flow cytometric-based mitoxantrone efflux assay; format: cell-based
Procedure, shortened: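 MCF-7/Topo cells, 1 × 10^6/mL, incubated 30 min at 37 °C/5% CO2 with 20 µM mitoxantrone and graded modulator; washed, 1 h efflux in drug-free medium at 37 °C, PBS resuspension, flow cytometry.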

[5] = biological target: T4, ABCB1 (Homo sapiens, UniProt P08183); experiment: Inhibition of ABCB1 overexpressed in human KBv1 cells at 100 uM by flow cytometric-based calcein-AM efflux assay; format: cell-based; conditions: KBv1 cells overexpressing ABCB1, probe calcein-AM
T4 sequence (P08183 whole entry): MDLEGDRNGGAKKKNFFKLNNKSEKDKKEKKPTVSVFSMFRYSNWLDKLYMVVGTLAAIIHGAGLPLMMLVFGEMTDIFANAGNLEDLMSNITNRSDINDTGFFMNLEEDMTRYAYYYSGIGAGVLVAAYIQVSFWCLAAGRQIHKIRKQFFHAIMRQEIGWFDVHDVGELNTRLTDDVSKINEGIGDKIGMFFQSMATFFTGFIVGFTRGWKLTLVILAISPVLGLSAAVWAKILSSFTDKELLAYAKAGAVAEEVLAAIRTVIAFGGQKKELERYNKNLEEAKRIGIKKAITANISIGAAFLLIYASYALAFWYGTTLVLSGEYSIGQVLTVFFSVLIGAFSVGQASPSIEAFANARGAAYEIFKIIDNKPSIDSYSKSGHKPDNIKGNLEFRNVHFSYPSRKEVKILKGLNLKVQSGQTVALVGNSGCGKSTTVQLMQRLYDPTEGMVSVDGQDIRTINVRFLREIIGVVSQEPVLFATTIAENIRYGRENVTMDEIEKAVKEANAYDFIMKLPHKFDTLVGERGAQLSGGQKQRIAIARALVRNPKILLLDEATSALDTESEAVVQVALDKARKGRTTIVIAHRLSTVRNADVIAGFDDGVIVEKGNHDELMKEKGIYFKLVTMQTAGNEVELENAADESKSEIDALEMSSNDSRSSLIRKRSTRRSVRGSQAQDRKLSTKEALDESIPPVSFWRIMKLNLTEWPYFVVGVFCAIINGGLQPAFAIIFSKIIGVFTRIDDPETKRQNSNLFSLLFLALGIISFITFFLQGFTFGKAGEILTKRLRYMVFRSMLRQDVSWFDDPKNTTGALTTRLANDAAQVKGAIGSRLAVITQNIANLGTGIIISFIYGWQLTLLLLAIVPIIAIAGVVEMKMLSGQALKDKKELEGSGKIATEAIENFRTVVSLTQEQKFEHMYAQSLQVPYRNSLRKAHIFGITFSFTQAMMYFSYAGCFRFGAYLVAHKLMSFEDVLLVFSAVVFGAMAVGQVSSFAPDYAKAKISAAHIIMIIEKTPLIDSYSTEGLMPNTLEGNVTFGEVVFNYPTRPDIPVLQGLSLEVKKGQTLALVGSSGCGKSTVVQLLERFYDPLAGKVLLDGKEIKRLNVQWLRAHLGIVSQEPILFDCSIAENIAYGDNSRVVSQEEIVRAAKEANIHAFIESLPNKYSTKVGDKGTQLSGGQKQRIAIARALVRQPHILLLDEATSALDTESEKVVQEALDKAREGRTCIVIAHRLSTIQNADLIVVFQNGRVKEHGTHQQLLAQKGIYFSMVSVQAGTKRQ
Procedure, shortened: (§1)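 Done on KBv1 cells (ABCB1-overexpressing KB subclone), maintained in DMEM with 10% FCS and 270 ng/mL vinblastine. Intracellular calcein fluorescence from calcein-AM was measured by flow cytometry in the presence of test compound.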

[6] = biological target: T4, ABCB1; experiment: (§2) Inhibition of ABCB1 overexpressed in human KBv1 cells at 10 uM by flow cytometric-based calcein-AM efflux assay; format: cell-based; conditions: KBv1 cells overexpressing ABCB1, probe calcein-AM; procedure, shortened: as §1
[7] = biological target: T3, ATP-binding cassette sub-family C member 2; experiment: Inhibition of ABCC2 overexpressed in MDCK cells […] by flow cytometric-based chloromethylfluorescein-diacetate accumulation assay; format: cell-based
[8] = biological target: T1, ATP-dependent translocase ABCB1; experiment: as §2; format: cell-based; conditions: kbv1, 10 µM; procedure, shortened: as §1
[9] = system: MCF7; experiment: Potentiation of ABCG2 positive topotecan-induced cytotoxicity in topotecan-resistant human MCF7 cells at 100 nM by chemosensitivity assay
[10] = system: MCF7; experiment: Cytotoxicity against ABCG2 positive topotecan-resistant human MCF7 cells up to 500 uM by chemosensitivity assay; format: functional, cell-based
Procedure, shortened: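 MCF-7/Topo cells (ABCG2-overexpressing, kept in EMEM with 5% FCS and 0.55 µM topotecan) were seeded into 96-well plates and grown 2-3 days. Test compound alone was then given under permanent exposure, against vehicle, with 16 wells per concentration. Cells were fixed with glutardialdehyde at various times and stained with crystal violet. A578 was read and corrected T/C% calculated.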

[11] = Cytotoxicity against ABCG2 negative human U373MG cells by chemosensitivity assay; format: ADME, cell-based; conditions: u-373mg atcc
Procedure, shortened: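 Proliferating ABCG2/ABCB1-nonexpressing U-373 MG glioblastoma cells (EMEM, 5% FCS, 37 °C, 5% CO2) seeded in 96-well plates, medium replaced after 2-3 days with drug or vehicle (1000-fold feed solutions); 16 wells per concentration. Cells fixed with glutardialdehyde at various times, stained with crystal violet, absorbance 578 nm; corrected T/C and cytocidal effect calculated.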

[12] = system: MCF7; experiment: Cytotoxicity against ABCG2 positive topotecan-resistant human MCF7 cells up to 100 nM by chemosensitivity assay

T1 sequence (P08183 whole entry): as above

SMILES	IC50 [1]	inhibition (INH) [2]	Activity [3]	IC50 [4]	IC50 [7]	other results
COc1cc2c(cc1OC)CN(CCc1ccc(NC(=O)c3cc(NC(=O)c4cnc5ccccc5c4)c(OC)c(OC)c3)cc1)CC2	> 17000 nM	36%	Not Active	858 nM		
COc1cc2c(cc1OC)CN(CCc1ccc(NC(=O)c3cc(OC)c(OC)cc3NC(=O)c3cnc4ccccc4c3)cc1)CC2		39%	Not Active	916 nM		
COc1ccc2c3c([nH]c2c1)[C@H](C=C(C)C)N1C(=O)[C@@H]2CCCN2C(=O)[C@@H]1C3 [FUMITREMORGIN]		100%	Not Active	> 11000 nM		inhibition at 100 µM [5]: 22%; inhibition at 10 µM [6]: 0.8%
COC(=O)c1ccc(C(=O)Nc2ccc(CCN3CCc4cc(OC)c(OC)cc4C3)cc2)cc1NC(=O)c1cccnc1	> 14000 nM	47%		1020 nM	> 20000 nM	
COc1ccc(C(=O)Nc2ccc(CCN3CCc4cc(OC)c(OC)cc4C3)cc2)cc1NC(=O)c1cnc2ccccc2c1	> 6000 nM	63%	Not Active	317 nM		
COC(=O)c1ccc(C(=O)Nc2ccc(CCN3CCc4cc(OC)c(OC)cc4C3)cc2)cc1NC(=O)c1cnc2ccccc2n1	> 34000 nM	55%		183 nM		
CN(C)C(=O)CCSC(SCCC(=O)O)c1cccc(/C=C/c2ccc3ccc(Cl)cc3n2)c1 (stereo unspecified) [MK-571]					> 1000 nM	
COC(=O)c1ccc(C(=O)Nc2ccc(CCN3CCc4cc(OC)c(OC)cc4C3)cc2)cc1NC(=O)c1ccc2ncccc2c1		25%		179 nM		Activity [8]: Not Active
CCCCC/C=C\C\C=C/C=C/C=C/[C@@H](SC[C@@H](NC(=O)CC[C@H](N)C(=O)O)C(=O)NCC(=O)O)[C@@H](O)CCCC(=O)O [LEUKOTRIEN C4]					< 150 nM	
COc1ccc2c3c([nH]c2c1)[C@H](CC(C)C)N1C(=O)[C@H](CCC(=O)OC(C)(C)C)NC(=O)[C@@H]1C3					> 50000 nM	Activity [9]: Active; inhibition at 10 µM [6]: 1.6%; Activity [10]: Active
COc1cc2c(cc1OC)CN(CCc1ccc(NC(=O)c3ccc(C)c(NC(=O)c4cnc5ccccc5c4)c3)cc1)CC2	> 15000 nM	52%		1990 nM	> 50000 nM	
COC(=O)c1ccc(C(=O)Nc2ccc(CCN3CCc4cc(OC)c(OC)cc4C3)cc2)cc1NC(=O)c1cnc(C)cn1	> 57000 nM	44%		552 nM	> 20000 nM	
COC(=O)c1ccc(C(=O)Nc2ccc(CCN3CCc4cc(OC)c(OC)cc4C3)cc2)cc1NC(=O)c1cnc2ccccc2c1	9450 nM	41%	Not Active	119 nM		Activity [11]: Toxic; Activity [12]: Active
COc1cc(NC(=O)c2cnc3ccccc3c2)cc(C(=O)Nc2ccc(CCN3CCc4cc(OC)c(OC)cc4C3)cc2)c1	> 15000 nM	43%	Not Active	977 nM		
COC(=O)c1ccc(C(=O)Nc2ccc(CCN3CCc4cc(OC)c(OC)cc4C3)cc2)cc1NC(=O)c1cnccn1	> 20000 nM	38%		632 nM	> 50000 nM	
COc1cc2c(cc1OC)CN(CCc1ccc(NC(=O)c3cccc4c(=O)c5cccc(OC)c5[nH]c34)cc1)CC2		46%	Not Active			
COC(=O)c1ccc(C(=O)Nc2ccc(CCN3CCc4cc(OC)c(OC)cc4C3)cc2)cc1NC(=O)c1ccc2ccccc2n1	> 29000 nM	56%		60 nM	> 20000 nM	Activity [9]: Active

Source: ChEMBL document CHEMBL1140935, “Potent and selective inhibitors of breast cancer resistance protein (ABCG2) derived from the p-glycoprotein (ABCB1) modulator tariquidar” (J Med Chem, 2009)
